Measurements as given in paper PMC8416298 (European Journal of Medicinal Chemistry, 2021).
Where two headings read alike, the source gives them in different places.

Key:
SARS-CoV-2 [1] = conditions: 4-day cytopathic effect protection assay, Vero E6 cells; cited from earlier work
SARS-CoV-2 [2] = conditions: virus yield reduction assay, 48 h, infected Vero E6 cells; cited from earlier work
[3] = test system: human prostaglandin E synthase type 2 (PGES-2); conditions: cited from earlier work
CCoV = conditions: dog, po, 1 mg/kg; cited from earlier work
SARS-CoV-2/NL/2020 = assay: Plaque reduction assay; type: cell-based; conditions: for dose-dependent inhibitory activity: any of the tested SARS-CoV-2 strains, up to 50 μM
MRC-5 cells = assay: MTT cell viability assay in MRC-5 cells; type: cell-based, human; conditions: in words
Procedure, shortened: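 Human fibroblast MRC-5 cells exposed to test compound for 72 h; viability read by MTT (3-(4,5-dimethylthiazol-2-yl)-2,5-diphenyl tetrazolium bromide) assay. CC50 taken as the compound concentration that inhibits cell viability by 50%.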

HCoV-229E = assay: microbe, parasite or virus in culture; type: cell-based; conditions: Human coronavirus 229E, MRC5, read-out: EC50 (CI)

For `COc1ccc2c(c1)c(CC(=O)O)c(C)n2C(=O)c1ccc(Cl)cc1` [INM, Indomethacin], the EC50 (SARS-CoV-2 [1]) is given as greater than 400 µM, the EC50 (SARS-CoV-2 [2]) is given as 100 µM and the PGES-2 inhibition [3] is given as “low nanomolar range”. The “in vivo antiviral efficacy” value (CCoV) was “in vivo antiviral efficacy”.
With `COc1ccc2c(c1)c(CC(=O)NCCOCCOCC(=O)N[C@H](C(=O)N1C[C@H](O)C[C@H]1C(=O)N[C@@H](C)c1ccc(-c3scnc3C)cc1)C(C)(C)C)c(C)n2C(=O)c1ccc(Cl)cc1` [Compound 4, (2S,4R)-1-((S)-2-(tert-butyl)-14-(1-(4-chlorobenzoyl)-5-methoxy-2-methyl-1H-indol-3-yl)-4,13-dioxo-6,9-dioxa-3,12-diazatetradecanoyl)-4-hydroxy-N-((S)-1-(4-(4-methylthiazol-5-yl)phenyl)ethyl)pyrrolidine-2-carboxamide] the dose-dependent inhibitory activity (SARS-CoV-2/NL/2020) was “did not show dose-dependent inhibitory activity” and the “activity in PRA” value (SARS-CoV-2/NL/2020; in words) was “not active”.
For `COc1ccc2c(c1)c(CC(=O)NCCCCCCC(=O)N[C@H](C(=O)N1C[C@H](O)C[C@H]1C(=O)N[C@@H](C)c1ccc(-c3scnc3C)cc1)C(C)(C)C)c(C)n2C(=O)c1ccc(Cl)cc1` [Compound 3, (2S,4R)-1-((S)-2-(7-(2-(1-(4-chlorobenzoyl)-5-methoxy-2-methyl-1H-indol-3-yl)acetamido)heptanamido)-3,3-dimethylbutanoyl)-4-hydroxy-N-((S)-1-(4-(4-methylthiazol-5-yl)phenyl)ethyl)pyrrolidine-2-carboxamide], the cytotoxicity (MRC-5 cells) was “did not show significant cytotoxicity”.
In the case of `COc1ccc2c(c1)c(CC(=O)NCCN1CCN(C(=O)CCC(=O)N[C@H](C(=O)N3C[C@H](O)C[C@H]3C(=O)N[C@@H](C)c3ccc(-c4scnc4C)cc3)C(C)(C)C)CC1)c(C)n2C(=O)c1ccc(Cl)cc1` [Compound 5, (2S,4R)-1-((S)-2-(4-(4-(2-(2-(1-(4-chlorobenzoyl)-5-methoxy-2-methyl-1H-indol-3-yl)acetamido)ethyl)piperazin-1-yl)-4-oxobutanamido)-3,3-dimethylbutanoyl)-4-hydroxy-N-((S)-1-(4-(4-methylthiazol-5-yl)phenyl)ethyl)pyrrolidine-2-carboxamide], the cytotoxicity (MRC-5 cells) is reported as “did not show significant cytotoxicity” and the EC50 (HCoV-229E) is reported as 3.4 µM.
With `COc1ccc2c(c1)c(CC(=O)NCCCCC(=O)N[C@H](C(=O)N1C[C@H](O)C[C@H]1C(=O)N[C@@H](C)c1ccc(-c3scnc3C)cc1)C(C)(C)C)c(C)n2C(=O)c1ccc(Cl)cc1` [Compound 2, (2S,4R)-1-((S)-2-(5-(2-(1-(4-chlorobenzoyl)-5-methoxy-2-methyl-1H-indol-3-yl)acetamido)pentanamido)-3,3-dimethylbutanoyl)-4-hydroxy-N-((S)-1-(4-(4-methylthiazol-5-yl)phenyl)ethyl)pyrrolidine-2-carboxamide] the dose-dependent inhibitory activity (SARS-CoV-2/NL/2020) was “did not show dose-dependent inhibitory activity”.
